The record followed here is ChEMBL document CHEMBL1154621, “Structure-based design of DevR inhibitor active against nonreplicating Mycobacterium tuberculosis” (J Med Chem, 2009).

Assay [1] deals with T1, DNA-binding transcriptional activator DevR/DosR (Mycobacterium tuberculosis, UniProt P9WMF9). Put plainly: Inhibition of DevR region-dependent Rv3134c promoter activity in Mycobacterium tuberculosis H37Rv after 48 hrs by GFP reporter gene assay. In outline:
(§1)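 H37Rv carrying DevR-regulated promoter-gfp plasmids, grown in Dubos/Tween/ADC medium to OD595 ~0.4 and diluted to OD ~0.05. Exposed to 2-fold serial compound dilutions from DMSO stocks for 48 h at 37 °C. Fluorescence corrected for vector and compound background. Percent inhibition = [1 - RFUcompound/RFUDMSO] × 100; mean ± SD of three experiments, each in triplicate wells.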
For orientation: A reporter such as luciferase makes a cellular process visible.

In assay [2] the target is T1, DNA-binding transcriptional activator DevR/DosR. In words: Inhibition of Mycobacterium tuberculosis phosphorylated DevR binding to fdxA promoter DNA after 10 mins by EMSA. A digest of the protocol:
(§2)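 N-terminal GST-tagged DevR was phosphorylated with acetyl phosphate; DevR~P (1 μM final) was preincubated 10 min at 30 °C with or without compound. ~2 ng 32P end-labelled fdxA promoter PCR probe was added and incubated 30 min on ice in binding buffer. Complexes resolved by gel electrophoresis.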

Assay [3] deals with DNA-binding transcriptional activator DevR/DosR (Mycobacterium tuberculosis) (UniProt P9WMF9). Put plainly: Inhibition of DevR region-dependent Rv3134c promoter activity in Mycobacterium tuberculosis H37Rv at 250 uM after 48 hrs by GFP reporter gene assay. A digest of the protocol:
as §1

Assay [4] has the same target. In words: Inhibition of Mycobacterium tuberculosis phosphorylated DevR binding to fdxA promoter DNA at 250 uM after 10 mins by EMSA. A digest of the protocol:
as §2

Assay [5] deals with Mycobacterium tuberculosis. Put plainly: Inhibition of constitutive sigA promoter activity in Mycobacterium tuberculosis H37Rv. Format: functional, organism-based. A digest of the protocol: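 Strains carrying Rv3134c or sigA promoter-gfp were grown in 7H9/Tween/ADC to OD595 ~0.40. Washed twice with PBS, resuspended in PBS (starved) or medium, and diluted to OD595 ~0.02. 1 mL aliquots incubated; 200 μL samples taken weekly to measure GFP fluorescence.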

Assay [6] concerns the target DNA-binding transcriptional activator DevR/DosR (Mycobacterium tuberculosis) (UniProt P9WMF9). In words: Inhibition of Mycobacterium tuberculosis phosphorylated DevR binding to fdxA promoter DNA at 500 uM after 10 mins by EMSA. In outline:
as §2

Assay [7] concerns Mycobacterium tuberculosis. Put plainly: Antimycobacterial activity against 30 day old non-replicating dormant cultures of Mycobacterium tuberculosis H37Rv assessed as revival of bacterial viability at 131 ug/mL exposed for 11 days measured after 30 days post exposure by resazurin reduction assay. Format: functional, organism-based. In outline:
(§3)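 Hypoxic cultures were pelleted at 11000g at the end of exposure (30 days if compound was given on day 0, 41 days if given on day 30). Washed and resuspended in 4 mL 7H9 with 5% OADC and 0.1% Tween-80. Grown aerobically at 190 rpm, 37 °C. Aliquots taken every 5 days; recovery read by resazurin reduction and OD595, scored 1-40 with day 0 = 1.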

The target of assay [8] is DNA-binding transcriptional activator DevR/DosR (Mycobacterium tuberculosis) (UniProt P9WMF9). Put plainly: Inhibition of Mycobacterium tuberculosis phosphorylated DevR binding to fdxA promoter DNA added after DevR phosphorylation by EMSA.
Sequence of DNA-binding transcriptional activator DevR/DosR (Mycobacterium tuberculosis) (P9WMF9 whole entry): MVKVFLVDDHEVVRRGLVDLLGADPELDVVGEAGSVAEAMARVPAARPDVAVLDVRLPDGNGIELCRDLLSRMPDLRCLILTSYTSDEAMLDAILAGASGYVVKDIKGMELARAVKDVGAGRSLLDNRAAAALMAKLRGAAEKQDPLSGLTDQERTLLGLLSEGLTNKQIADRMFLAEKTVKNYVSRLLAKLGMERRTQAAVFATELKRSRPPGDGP
Assay [9] has as its system Mycobacterium tuberculosis. In words: Antimycobacterial activity against hypoxic dormant cultures of Mycobacterium tuberculosis H37Rv assessed as reduction of bacterial viability at 131 ug/mL administered on day 0 into hypoxic tubes measured after 30 days by resazurin reduction assay. Type of assay: functional. In outline:
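H37Rv in Dubos medium at OD595 0.003; 2 mL aliquots in sealed 4 mL tubes held static, compound injected on day 0. Incubated until methylene blue decolorized (anaerobiosis, ~30 days). CFU plating of aliquots, then resazurin 0.02% and Tween-80 20% injected, overnight incubation, viability by resazurin reduction (HyRRA). DMSO control matched.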
A general note: Alamar Blue is a resazurin reagent that responds to reducing activity.

In assay [10] the test system is Mycobacterium tuberculosis. Put plainly: Antimycobacterial activity against aerobic Mycobacterium tuberculosis H37Rv by resazurin reduction based REMA assay. Format: functional, organism-based. In outline: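 Aerobic H37Rv exposed to compounds in triplicate cultures for 7 days. Then 0.02% resazurin and 20% Tween-80 added; after 48 h, blue-to-pink colour change read, with fluorescence at excitation 530 nm, emission 590 nm.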

The test system of assay [11] is Mycobacterium tuberculosis. In words: Antimycobacterial activity against 30 day old non-replicating dormant cultures of Mycobacterium tuberculosis H37Rv assessed as reduction of bacterial viability at 131 ug/mL measured after 11 days by resazurin reduction assay. Format: functional, organism-based. In outline:
(§4)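 H37Rv grown in Dubos medium to OD595 ~0.4, diluted to OD595 0.003; 2 mL aliquots held static in sealed 4 mL tubes for 30 days until hypoxic. Compounds added to these dormant cultures for a further 11 days. Metronidazole and isoniazid were controls. Read by CFU plating of aliquots, then resazurin 0.02% plus Tween-80 20% injected, overnight incubation, resazurin reduction (HyRRA).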

The target of assay [12] is DNA-binding transcriptional activator DevR/DosR (Mycobacterium tuberculosis) (UniProt P9WMF9). Put plainly: Inhibition of Mycobacterium tuberculosis phosphorylated DevR binding to fdxA promoter DNA added before DevR phosphorylation by EMSA.
In assay [13] the target is T1, DNA-binding transcriptional activator DevR/DosR. In words: Inhibition of DevR region-dependent hspX promoter activity in Mycobacterium tuberculosis H37Rv after 48 hrs by GFP reporter gene assay. In outline: as §1
The target is the same in assay [14]. In words: Inhibition of DevR region-dependent narK2 promoter activity in Mycobacterium tuberculosis H37Rv after 48 hrs by GFP reporter gene assay. In outline: as §1
Assay [15] relates to Mycobacterium tuberculosis. In words: Antimycobacterial activity against nutrient starvation-induced dormant Mycobacterium tuberculosis H37Rv expressing Rv3134c/sigA promoter driven GFP reporter genes. Type of assay: functional, organism-based.
For assay [16], the system named is Mycobacterium tuberculosis. Put plainly: Antimycobacterial activity against hypoxic dormant cultures of Mycobacterium tuberculosis H37Rv assessed as revival of bacterial viability at 131 ug/mL administered on day 0 into hypoxic tubes measured after 30 days under hypoxic conditions by resazurin reduction assay. Format: functional, organism-based. In outline:
as §3

In assay [17] the target is DNA-binding protein HupB (Mycobacterium tuberculosis (strain ATCC 25177 / H37Ra)) (UniProt A5U6Z7). In words: Inhibition of Mycobacterium tuberculosis HupB binding to fdxA promoter DNA at 500 uM by EMSA. A digest of the protocol: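 Purified HupB protein incubated with compound, then ~2 ng 32P-labelled fdxA promoter probe added for 30 min on ice in binding buffer. Complexes resolved by gel shift electrophoresis against positive and negative controls.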
Sequence of DNA-binding protein HupB (Mycobacterium tuberculosis (strain ATCC 25177 / H37Ra)) (A5U6Z7 whole entry): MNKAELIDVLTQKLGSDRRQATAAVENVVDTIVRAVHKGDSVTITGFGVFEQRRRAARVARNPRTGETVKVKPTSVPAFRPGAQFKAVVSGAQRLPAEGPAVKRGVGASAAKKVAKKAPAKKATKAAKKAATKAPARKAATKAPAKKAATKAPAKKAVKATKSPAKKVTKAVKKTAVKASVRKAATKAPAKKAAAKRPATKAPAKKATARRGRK

Assay [18] deals with Mycobacterium tuberculosis. In words: Antimycobacterial activity against 30 day old non-replicating dormant cultures of Mycobacterium tuberculosis H37Rv assessed as revival of bacterial viability exposed for 11 days measured after 30 days post exposure by resazurin reduction assay. Type of assay: functional, organism-based. A digest of the protocol: as §3
Assay [19] relates to Mycobacterium tuberculosis. In words: Antimycobacterial activity against 30 day old non-replicating dormant cultures of Mycobacterium tuberculosis H37Rv assessed as reduction of bacterial viability measured after 11 days by resazurin reduction assay. Format: functional, organism-based. In outline:
as §4

Activity calls are given as the source filed them. The rule behind the calls is not given here. A value given as a limit tells only on which side of the number the result lay.

T1 sequence (P9WMF9 whole entry): as the sequence (P9WMF9 whole entry) above

In the case of `O=c1[nH]cc(/N=C/c2cc([N+](=O)[O-])ccc2O)c(=O)[nH]1`, the IC50 entry in assay [1] and in assay [2] was “Not Active” in each case.
`COc1cc(NC(=O)c2cc3ccccc3o2)ccc1NC(=O)c1ccccc1Cl`: in assay [3], the inhibition – broadly, the relative decrease from the control value, in per cent – was 30%. In addition, the IC50 (in general, the point on the concentration scale where inhibition reaches its midpoint) in [1] (read-out: IC50 (converted)) is 300 µM; in [2] (read-out: IC50 (converted)), 200 µM. The result in assay [4] and in assay [5] was Active.
As to `C=CCc1cc(/C=C2\NC(=O)N(c3ccccc3F)C2=O)cc(OCC)c1O`, the inhibition in assay [3] was determined as 30%; in [6], 100%. For the same molecule, the figures for the IC50 in assay [1] (read-out: IC50 (converted)) and in assay [2] (read-out: IC50 (converted)) were 311 µM and 259 µM, respectively. Also, the result in [5] was Active.
In the case of `COc1cc(Br)cc(/C=C2/SC(Nc3cccc(C(=O)O)c3)=NC2=O)c1O`, the IC50 entry in [1] and in assay [2] was “Not Active” each time.
For the molecule `Nc1nc2c(nc(Br)n2[C@H]2O[C@H](CO)[C@@H](O)[C@@H]2O)c(=O)[nH]1`, the IC50 entry in [1] and in assay [2] was “Not Active” throughout.
For the molecule `COc1cc(C(=O)NCC(=O)NN)cc(OC)c1OC`, the IC50 entry in assay [1] and in assay [2] was “Not Active” in each case.
On to `COc1cc(NC(=O)c2ccc(-c3cc4ccccc4oc3=O)cc2)ccc1NC(=O)c1ccccc1Cl`, for which the outcome in assay [7], in [10], in assay [11], in assay [5], in assay [15] and in assay [17] was inactive. Also, the inhibition in assay [3] came to 50%. Besides, the result in [8], in assay [12], in assay [4] and in assay [16] was Active. Also, the Activity in assay [9] is recorded as over 99%. For the same molecule, the IC50 was 125 µM in assay [1] (read-out: IC50 (converted)), under 125 µM in assay [13], under 125 µM in assay [14] and under 49.9 µM in [2] (read-out: IC50 (converted)).
As for `COC(=O)c1ccc(Cl)c(NC(=O)c2ccc(CN3CCOCC3)cc2)c1`, the IC50 result in assay [1] and in [2] was “Not Active” in each case.
With `Cc1cc(=O)[nH]c2sc(C(=O)c3ccc(Br)cc3)c(N)c12`, the IC50 result in assay [1] and in assay [2] was “Not Active” throughout.
For the molecule `Cc1ncc([N+](=O)[O-])n1CCO`, the result in assay [18] and in [19] was Active.
`COc1cc(NC(=O)CCc2ccc(OCc3ccc(Cl)cc3)c(OC)c2)c(OC)cc1Cl` returned an inhibition in assay [3] of 50%. Besides, the figures for the IC50 in [1] (read-out: IC50 (converted)) and in assay [2] (read-out: IC50 (converted)) were 249 µM and 295 µM, respectively. The result in [4] and in assay [5] was Active.
Regarding `NNC(=O)c1ccncc1`, the outcome in [18] and in assay [19] was inactive.
In the case of `O=C(NCc1ccccc1)c1ccccc1NS(=O)(=O)c1ccc2c(c1)OCCO2`, the IC50 entry in assay [1] and in assay [2] was “Not Active” throughout.
